# Assay results: ChEMBL document CHEMBL1121449, “Synthesis and antineoplastic activity of hydroquinone dialdehydes” (J Med Chem, 1980)
# How the values were obtained:
# Mus musculus [1] = experiment: Tested for change in body weight from onset to termination at dose of 5 mg/kg; assay type: functional
# Outline: (§1)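 Female CD-1 mice inoculated ip with 0.1 mL of 10^7 Sarcoma 180 ascites cells/mL. Drug in 0.9% NaCl with 5% ethanol and Tween 80, serially diluted in saline, given ip once daily for 6 days starting 24 h after implantation. Dose based on mean starting weight. Controls received saline. Weight change recorded from day 0 to day 7, as % change.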
# Mus musculus [2] = experiment: Tested for change in body weight of Mice bearing Ehrlich carcinoma from onset to termination at dose of 5 mg/kg; assay type: functional
# Outline: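 Female CD-1 mice given ip implants of Ehrlich carcinoma (0.1 mL of 10^7 cells/mL). Drug in saline containing 5% ethanol and Tween 80, injected ip once daily for 6 consecutive days from 24 h post-implant. Controls received 0.9% NaCl. % body weight change measured between tumor implantation (day 0) and day 7.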
# Mus musculus [3] = experiment: Tested for change in body weight of Mice bearing […] 755 from onset to termination at dose of 10 mg/kg; assay type: functional
# Outline: (§2)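 Adenocarcinoma 755 implanted ip (0.1 mL of 10^7 cells/mL) in female AKD2F1 mice. Daily ip dosing for 6 days beginning 24 h after implantation, vehicle 0.9% NaCl/5% ethanol/Tween 80, lower doses by saline dilution. Control mice received saline. Weight difference between day 0 and day 7 taken as % change and used as a toxicity measure.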
# Mus musculus [4] = experiment: Tested for change in body weight of Mice bearing […] 755 from onset to termination at dose of 20 mg/kg; assay type: functional; outline: as §2
# Mus musculus [5] = experiment: Tested for change in body weight of Mice bearing […] 755 from onset to termination at dose of 5 mg/kg; assay type: functional; outline: as §2
# Mus musculus [6] = experiment: Tested for mean survival time of Mice bearing Ehrlich carcinoma not surviving 50 days as a percentage at dose of 10 mg/kg; assay type: functional
# Outline: (§3)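 Female CD-1 mice, Ehrlich ascites carcinoma, 0.1 mL of 10^7 cells/mL given ip. Drug in 0.9% NaCl with 5% ethanol and trace Tween 80, serially diluted with saline. Dosed ip at 0.5 mL once daily for 6 days from 24 h post-implant; saline controls. T/C is the mean survival of treated mice dying before 50 days as % of controls. Survivors are those alive ≥50 days.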
# Mus musculus [7] = experiment: Tested for mean survival time of Mice bearing Ehrlich carcinoma not surviving 50 days as a percentage at dose of 20 mg/kg; assay type: functional; outline: as §3
# Mus musculus [8] = experiment: Tested for mean survival time of Mice bearing Ehrlich carcinoma not surviving 50 days as a percentage at dose of 5 mg/kg; assay type: functional; outline: as §3
# Mus musculus [9] = experiment: Tested for mean survival time of Mice bearing […] 755 not surviving 50 days as a percentage at dose of 10 mg/kg; assay type: functional
# Outline: (§4)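 Female AKD2F1 mice, adenocarcinoma 755, 0.1 mL of 10^7 cells/mL given ip. Vehicle 0.9% NaCl/5% ethanol/Tween 80, serially diluted with saline. Dosed ip at 0.5 mL once daily for 6 consecutive days starting 24 h post-implant; saline controls. T/C is the mean survival of non-50-day survivors as % of controls. Survivors are those alive ≥50 days.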
# Mus musculus [10] = experiment: Tested for mean survival time of Mice bearing […] 755 not surviving 50 days as a percentage at dose of 20 mg/kg; assay type: functional; outline: as §4
# Mus musculus [11] = experiment: Tested for mean survival time of Mice bearing […] 755 not surviving 50 days as a percentage at dose of 5 mg/kg; assay type: functional; outline: as §4
# Mus musculus [12] = experiment: Tested for mean survival time treated animal not surviving 50 days as a percentage at dose of 1.25 mg/kg; assay type: functional
# Outline: (§5)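 Female CD-1 mice, Sarcoma 180 ascites, 0.1 mL of 10^7 cells/mL given ip. Drug in 0.9% NaCl, 5% ethanol, Tween 80, serially diluted with saline. Dosed ip at 0.5 mL daily for 6 days from 24 h post-implant; daily dose based on starting mean weight. T/C is the mean survival of treated mice dying before 50 days vs controls. Survivors are those alive ≥50 days out of those treated.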
# Mus musculus [13] = experiment: Tested for mean survival time treated animal not surviving 50 days as a percentage at dose of 10 mg/kg; assay type: functional; outline: as §5
# Mus musculus [14] = experiment: Tested for mean survival time treated animal not surviving 50 days as a percentage at dose of 15 mg/kg; assay type: functional; outline: as §5
# Mus musculus [15] = experiment: Tested for mean survival time treated animal not surviving 50 days as a percentage at dose of 2.5 mg/kg; assay type: functional; outline: as §5
# Mus musculus [16] = experiment: Tested for mean survival time treated animal not surviving 50 days as a percentage at dose of 20 mg/kg; assay type: functional; outline: as §5
# Mus musculus [17] = experiment: Tested for mean survival time treated animal not surviving 50 days as a percentage at dose of 5 mg/kg; assay type: functional; outline: as §5
# Mus musculus [18] = experiment: Tested for change in body weight from onset to termination at dose of 1.25 mg/kg; assay type: functional; outline: as §1
# Mus musculus [19] = experiment: (§6) Tested for change in body weight from onset to termination at dose of 10 mg/kg; assay type: functional
# Outline: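 Tumor-bearing mice were dosed ip once daily for 6 consecutive days from 24 h after ip tumor implantation; saline controls. Each group was weighed on day 7, the day after the last injection, and the change from the implantation day (day 0) was expressed as % body-weight change, used as a toxicity measure.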
# Mus musculus [20] = experiment: Tested for change in body weight from onset to termination at dose of 15 mg/kg; assay type: functional; outline: as §1
# Mus musculus [21] = experiment: Tested for change in body weight from onset to termination at dose of 2.5 mg/kg; assay type: functional; outline: as §1
# Mus musculus [22] = experiment: Tested for change in body weight from onset to termination at dose of 20 mg/kg; assay type: functional; outline: as §1
# Mus musculus [23] = experiment: Tested for Mice bearing […] 755 surviving at least 50 days out of 5 animal treated at dose of 10 mg/kg; assay type: functional; outline: as §4
# Mus musculus [24] = experiment: Tested for Mice bearing […] 755 surviving at least 50 days out of 5 animal treated at dose of 20 mg/kg; assay type: functional; outline: as §4
# Mus musculus [25] = experiment: Tested for Mice bearing […] 755 surviving at least 50 days out of 5 animal treated at dose of 5 mg/kg; assay type: functional; outline: as §4
# Mus musculus [26] = experiment: Tested for number of animal surviving at least 50 days out of 10 animal treated at dose of 15 mg/kg; assay type: functional; outline: as §5
# Mus musculus [27] = experiment: Tested for number of animal surviving at least 50 days out of 10 animal treated at dose of 2.5 mg/kg; assay type: functional; outline: as §5
# Mus musculus [28] = experiment: Tested for number of animal surviving at least 50 days out of 10 animal treated at dose of 20 mg/kg; assay type: functional; outline: as §5
# Mus musculus [29] = experiment: Tested for Mice bearing Ehrlich carcinoma surviving at least 50 days out of 10 animal treated at dose of 10 mg/kg; assay type: functional; outline: as §3
# Mus musculus [30] = experiment: Tested for Mice bearing Ehrlich carcinoma surviving at least 50 days out of 10 animal treated at dose of 20 mg/kg; assay type: functional; outline: as §3
# Mus musculus [31] = experiment: Tested for Mice bearing Ehrlich carcinoma surviving at least 50 days out of 10 animal treated at dose of 5 mg/kg; assay type: functional; outline: as §3
# [32] = Tested for inhibition of growth of sarcoma 180 cells in culture; assay type: functional, cell-based; details: Mus musculus
# Outline: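 Sarcoma 180 cells in suspension in Fischer's medium with 10% horse serum and penicillin/streptomycin, seeded at 10^4 cells/mL. Drug added from 10× stocks in 10% Me2SO/PBS, final 1–100 μM. Control cultures contained 1% Me2SO. Triplicate Coulter counts at 24, 48 and 72 h. IC50 read from a plot of inhibition of cell-number increase at 72 h versus concentration.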
# Mus musculus [33] = experiment: Tested for number of animal surviving at least 50 days out of 5 animal treated at dose of 5 mg/kg
# Mus musculus [34] = experiment: Tested for number of animal surviving at least 50 days out of 25 animal treated at dose of 15 mg/kg
# Mus musculus [35] = experiment: Tested for mean survival time treated animal not surviving 50 days as a percentage at dose of 30 mg/kg; assay type: functional; outline: as §5
# Mus musculus [36] = experiment: as §6; assay type: functional; outline: as §1; remark: listed apart in the source
# Mus musculus [37] = experiment: Tested for change in body weight from onset to termination at dose of 30 mg/kg; assay type: functional; outline: as §1
# Mus musculus [38] = experiment: Tested for number of animal surviving at least 50 days out of 5 animal treated at dose of 10 mg/kg; assay type: functional; outline: as §5
# Mus musculus [39] = experiment: Tested for number of animal surviving at least 50 days out of 5 animal treated at dose of 20 mg/kg; assay type: functional; outline: as §5
# Mus musculus [40] = experiment: Tested for number of animal surviving at least 50 days out of 5 animal treated at dose of 30 mg/kg; assay type: functional; outline: as §5
# Mus musculus [41] = experiment: Tested for change in body weight from onset to termination at dose of mg/kg; assay type: functional; outline: as §1
# Mus musculus [42] = experiment: Tested for mean survival time treated animal not surviving 50 days as a percentage at dose of 0.31 mg/kg; assay type: functional; outline: as §5
# Mus musculus [43] = experiment: Tested for mean survival time treated animal not surviving 50 days as a percentage at dose of 0.63 mg/kg; assay type: functional; outline: as §5
# Mus musculus [44] = experiment: Tested for change in body weight from onset to termination at dose of 0.63 mg/kg; assay type: functional; outline: as §1
# Mus musculus [45] = experiment: Tested for number of animal surviving at least 50 days out of 10 animal treated at dose of 1.25 mg/kg; assay type: functional; outline: as §5
# Mus musculus [46] = experiment: Tested for number of animal surviving at least 50 days out of 15 animal treated at dose of 2.5 mg/kg; assay type: functional; outline: as §5
# Mus musculus [47] = experiment: Tested for number of animal surviving at least 50 days out of 15 animal treated at dose of 5 mg/kg; assay type: functional; outline: as §5
# Mus musculus [48] = experiment: Tested for number of animal surviving at least 50 days out of 5 animal treated at dose of 0.31 mg/kg; assay type: functional; outline: as §5
# Mus musculus [49] = experiment: Tested for number of animal surviving at least 50 days out of 5 animal treated at dose of 0.63 mg/kg; assay type: functional; outline: as §5
smiles,measurement,setting,value
CCCc1c(O)c(C=O)c(C=O)c(O)c1CCC,Activity,Mus musculus [1],9%
same,Activity,Mus musculus [2],5%
same,Activity,Mus musculus [3],-15%
same,Activity,Mus musculus [4],-15%
same,Activity,Mus musculus [5],-16%
same,Activity,Mus musculus [6],202%
same,Activity,Mus musculus [7],166%
same,Activity,Mus musculus [8],154%
same,Activity,Mus musculus [9],22%
same,Activity,Mus musculus [10],35%
same,Activity,Mus musculus [11],16%
same,Activity,Mus musculus [12],88%
same,Activity,Mus musculus [13],178%
same,Activity,Mus musculus [14],171%
same,"Mean survival time, treated vs control (T/C)",Mus musculus [15],138%
same,Activity,Mus musculus [16],150%
same,Activity,Mus musculus [17],205%
same,Activity,Mus musculus [18],10%
same,Activity,Mus musculus [19],-1%
same,Activity,Mus musculus [20],2%
same,Activity,Mus musculus [21],9%
same,Activity,Mus musculus [22],-3%
same,Survivors,Mus musculus [23],4
same,Survivors,Mus musculus [24],3
same,Survivors,Mus musculus [25],4
same,Survivors,Mus musculus [26],0
same,Survivors,Mus musculus [27],0
same,Survivors,Mus musculus [28],0
same,Survivors,Mus musculus [29],4
same,Survivors,Mus musculus [30],1
same,Survivors,Mus musculus [31],0
same,IC50,[32],29 µM
same,Survivors,Mus musculus [33],4
same,Survivors,Mus musculus [34],2
Cc1c(C)c(O)c(C=O)c(C)c1O,Activity,Mus musculus [13],94%
same,Activity,Mus musculus [16],84%
same,Activity,Mus musculus [35],89%
same,Activity,Mus musculus [36],25%
same,Activity,Mus musculus [22],25%
same,Activity,Mus musculus [37],17%
same,Survivors,Mus musculus [38],0
same,Survivors,Mus musculus [39],0
same,Survivors,Mus musculus [40],0
same,IC50,[32],27 µM
O=Cc1ccccc1C=O [ORTHO-PHTHALALDEHYDE],Activity,Mus musculus [1],-2%
same,Activity,Mus musculus [41],15%
same,Activity,Mus musculus [42],121%
same,Activity,Mus musculus [43],193%
same,Activity,Mus musculus [12],176%
same,Activity,Mus musculus [13],43%
same,"Mean survival time, treated vs control (T/C)",Mus musculus [15],154%
same,Activity,Mus musculus [17],99%
same,Activity,Mus musculus [44],5%
same,Activity,Mus musculus [18],4%
same,Activity,Mus musculus [19],-3%
same,Activity,Mus musculus [21],0%
same,Survivors,Mus musculus [45],1
same,Survivors,Mus musculus [46],0
same,Survivors,Mus musculus [47],0
same,Survivors,Mus musculus [48],0
same,Survivors,Mus musculus [49],0
same,Survivors,Mus musculus [38],0
same,IC50,[32],12 µM
